We go through three compounds from ChEMBL document CHEMBL5230169, “QSAR, structure-based pharmacophore modelling and biological evaluation of novel platelet ADP receptor (P2Y12) antagonist” (RSC Med Chem, 2023).

Assay type in all cases: cell-based
Assay [1] has as its target P2Y purinoceptor 12 (Homo sapiens) (UniProt Q9H244). As to the kind of experiment: Antagonist activity at P2Y12 receptor in human blood platelets assessed as inhibition of ADP-induced platelet aggregation at 10 uM compound preincubated with blood for 5 mins prior to ADP addition by electrode aggregometry assay. The note with it: filed as antagonist. The essentials: (§1)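 Fresh hirudin-anticoagulated human whole blood from volunteers free of medication for seven days, tested within two hours of venepuncture. 300 μL blood mixed with 300 μL pre-warmed isotonic saline containing compound (0, 0.1, 1, 10 or 100 μM final) or vehicle (1% DMSO final). Incubated 5 min at 37 °C, then 20 μL 0.2 mM ADP added.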

Assay [2] shares this target. The experiment in a line: Antagonist activity at P2Y12 receptor in human blood platelets assessed as inhibition of ADP-induced platelet aggregation at 0.1 uM compound preincubated with blood for 5 mins prior to ADP addition by electrode aggregometry assay. The essentials:
as §1

For assay [3] the target is unchanged. The experiment in a line: Antagonist activity at P2Y12 receptor in human blood platelets assessed as inhibition of ADP-induced platelet aggregation at 1 uM compound preincubated with blood for 5 mins prior to ADP addition by electrode aggregometry assay. The essentials:
as §1

P2Y purinoceptor 12 (Homo sapiens), sequence (Q9H244 whole entry): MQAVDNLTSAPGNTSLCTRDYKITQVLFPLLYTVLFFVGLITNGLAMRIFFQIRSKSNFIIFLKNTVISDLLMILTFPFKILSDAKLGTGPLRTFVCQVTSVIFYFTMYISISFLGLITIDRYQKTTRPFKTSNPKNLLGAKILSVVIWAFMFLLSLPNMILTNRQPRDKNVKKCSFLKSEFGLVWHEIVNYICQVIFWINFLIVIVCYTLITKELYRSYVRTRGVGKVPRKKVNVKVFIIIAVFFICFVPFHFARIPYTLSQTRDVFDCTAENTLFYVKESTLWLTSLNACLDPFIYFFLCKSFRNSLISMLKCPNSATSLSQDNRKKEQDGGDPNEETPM

In the case of `O=C(CCC(=O)Nc1ccc2[nH]c3ccccc3c(=O)c2c1)Nc1ccc2[nH]c3ccccc3c(=O)c2c1`, the inhibition (commonly the drop in the measured response relative to a control, in per cent) in assay [1] came to 57.8%; in assay [2] it was 22.3%; in assay [3] it was 33.6%.
In the same order, the values of `CCOC(=O)c1cc(NC(=O)c2cc(NC(=O)c3cc(NC(=O)c4c(-c5ccccc5)noc4C)cn3C)cn2C)cn1C` are 61.8%, 37% and 38.2%.
In the same order, the values of `O=C(CCCCCCCC(=O)Nc1ccc2[nH]c3ccccc3c(=O)c2c1)Nc1ccc2[nH]c3ccccc3c(=O)c2c1` are 41.1%, 4.75% and 22.8%.
